Measured values taken from ChEMBL document CHEMBL1148485, “Synthesis and biological evaluation of new selective cytotoxic cyclolignans derived from podophyllotoxin” (J Med Chem, 2004).

Columns and labels:
A549 = experiment: In vitro cytotoxicity against A-549 (human lung carcinoma) cell line.; type: functional, cell-based
SK-MEL-28 = experiment: Tested in vitro for antineoplastic activity against MEL-28 (human melanoma) tumor cell line; type: functional, cell-based
In short: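 MEL-28 cells seeded at 2 × 10^4 cells/well in MEM–10% FCS containing graded compound concentrations. Incubated 4 days at 37 °C, 10% CO2, 98% humidity. Stained with crystal violet and inhibition judged against untreated controls, which were kept in exponential growth. Mean of duplicate wells.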

HT-29 = experiment: In vitro cytotoxicity against HT-29 (human colon carcinoma) cell line.; type: functional, cell-based
P388 = experiment: Tested in vitro for antineoplastic activity against P-388 (lymphoid neoplasm from DBA/2 mouse) tumor cell line; type: functional, cell-based
In short: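 P-388 cells seeded at 1 × 10^4 cells/well in MEM–10% FCS containing graded compound concentrations. Incubated 4 days at 37 °C, 10% CO2, 98% humidity. Inhibition scored by inverted microscopy against untreated controls, which were kept in exponential growth. Mean of duplicate wells.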

[1] = Selectivity index is the ratio of IC50 of P-388 cell line to that of HT-29; type: functional

SMILES | IC50 (A549; Homo sapiens, A549) [nM] | IC50 (SK-MEL-28) [nM] | IC50 (HT-29; Homo sapiens, HT-29) [nM] | IC50 (A549; a549) [nM] | IC50 (HT-29; ht-29) [nM] | IC50 (P388) [nM] | Selectivity index [1]
CC/N=C/C1=Cc2c(cc3c(c2OC)OCO3)C(c2cc(OC)c(OC)c(OC)c2)[C@@H]1C(=O)OC (some centres not stated) | > 10000 | 1000 | 100 |  |  |  | 
CC/N=C/C1=Cc2cc3c(cc2[C@@H](c2cc(OC)c(OC)c(OC)c2)[C@@H]1C(=O)OC)OCO3 (stereo in doubt; 5) |  | 22 |  | 22 | 2.2 | 1100 | 500
COC(=O)[C@@H]1C(C=O)=Cc2c(cc3c(c2OC)OCO3)[C@H]1c1cc(OC)c(OC)c(OC)c1 | 220 |  | 20 |  |  | 1100 | 55
COC(=O)[C@@H]1C(/C=N/C2CCCCC2)=Cc2cc3c(cc2C1c1cc(OC)c(OC)c(OC)c1)OCO3 (some centres not stated) | 250 | 490 | 25 |  |  | 2000 | 80
